Reference: ChEMBL document CHEMBL4118052, “Involvement of the Glucocorticoid Receptor in Pro-inflammatory Transcription Factor Inhibition by Daucane Esters from Laserpitium zernyi” (J Nat Prod, 2017)

What was measured:
[1] = target: T1, Glucocorticoid receptor (Homo sapiens) (UniProt P04150); experiment: Modulation of glucocorticoid receptor in human A549 cells assessed as 0.1 uM dexamethasone-induced GRE-driven promoter activity at 10 uM by luciferase reporter gene assay (reference value: 100%); assay type: cell-based
T1 sequence (whole entry): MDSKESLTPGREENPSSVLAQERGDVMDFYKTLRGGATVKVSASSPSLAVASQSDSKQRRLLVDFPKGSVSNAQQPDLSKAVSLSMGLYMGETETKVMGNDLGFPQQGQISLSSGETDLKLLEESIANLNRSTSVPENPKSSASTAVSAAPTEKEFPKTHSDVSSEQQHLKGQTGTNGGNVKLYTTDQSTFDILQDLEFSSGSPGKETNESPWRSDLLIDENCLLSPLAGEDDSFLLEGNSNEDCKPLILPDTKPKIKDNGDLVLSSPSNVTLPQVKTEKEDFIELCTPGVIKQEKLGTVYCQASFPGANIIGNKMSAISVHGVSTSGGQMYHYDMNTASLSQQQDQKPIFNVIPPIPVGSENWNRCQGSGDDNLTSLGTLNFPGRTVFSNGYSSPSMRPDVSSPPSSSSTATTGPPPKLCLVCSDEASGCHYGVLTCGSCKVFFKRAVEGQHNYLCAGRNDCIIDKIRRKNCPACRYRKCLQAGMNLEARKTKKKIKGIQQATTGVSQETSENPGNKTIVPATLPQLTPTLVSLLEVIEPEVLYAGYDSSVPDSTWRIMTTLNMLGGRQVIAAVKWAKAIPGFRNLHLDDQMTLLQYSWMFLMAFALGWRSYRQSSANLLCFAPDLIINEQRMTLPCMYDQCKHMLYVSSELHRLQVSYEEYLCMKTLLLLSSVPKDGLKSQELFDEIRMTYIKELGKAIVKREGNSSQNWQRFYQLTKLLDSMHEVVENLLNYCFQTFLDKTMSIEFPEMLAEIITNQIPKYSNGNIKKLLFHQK
In short: (§1)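 A549 cells with a stably integrated GRE-dependent promoter-luciferase construct. Compound at 10 or 30 μM given together with dexamethasone at 0.1 or 0.01 μM. Luciferase expressed as % of Dex-induced expression with solvent alone. Mean ± SD of ≥3 independent replicates.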

[2] = Cytotoxicity against TNFalpha stimulated human A549 cells harboring NFkB-Luc assessed as cell viability at 30 uM preincubated for 1 hr followed by TNFalpha stimulation measured after 5 hrs by Cell-Titer Glo assay (reference value: 100%); assay type: cell-based; conditions: read-out: Activity
In short: (§2)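 A549 cells with stably integrated NF-κB-Luc seeded at 9000/well for 24 h, then exposed to compound (10, 30, 60 μM) or solvent. TNF given 1 h later, 5 h incubation. Cell Titer Glo ATP readout, with TNF-treated solvent group as 100%.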

[3] = system: A549; experiment: Cytotoxicity against TNFalpha stimulated human A549 cells harboring NFkB-Luc assessed as reduction in cell viability at 60 uM preincubated for 1 hr followed by TNFalpha stimulation measured after 5 hrs by Cell-Titer Glo assay relative to control; assay type: cell-based; conditions: a549, 5 h; in short: as §2
[4] = system: A549; experiment: Cytotoxicity against PMA stimulated human A549 cells harboring AP-1-Luc assessed as reduction in cell viability preincubated for 1 hr followed by PMA stimulation measured after 5 hrs by Cell-Titer Glo assay; assay type: cell-based; conditions: a549, 5 h
In short: (§3)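 AP-1-Luc A549 cells (9000/well) incubated 24 h, then compound (10, 30, 60 μM) or solvent added. PMA induction 1 h later, 5 h further incubation. Viability by Cell Titer Glo ATP luminescence. Solvent group treated with PMA set as 100%.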

[5] = target: T1, Glucocorticoid receptor (Homo sapiens); experiment: Modulation of glucocorticoid receptor in human A549 cells harboring AP-1-Luc assessed as reduction in PMA-induced AP-1 activity by measuring AP-1 activity at 60 uM preincubated for 1 hr followed by PMA stimulation measured after 5 hrs by luciferase reporter gene assay (reference value: 100%); assay type: cell-based; parameters: scale not given: the % may be the effect or the level left
In short: (§4)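 AP-1-Luc A549 cells (9000/well, 24 h) pretreated 1 h with compound (10–60 μM), dexamethasone 1 μM or solvent, then PMA-induced for 5 h. Luciferase activity as % of PMA-induced solvent group. One-way ANOVA with Tukey test.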

[6] = Cytotoxicity against PMA stimulated human A549 cells harboring AP-1-Luc assessed as cell viability at 30 uM preincubated for 1 hr followed by PMA stimulation measured after 5 hrs by Cell-Titer Glo assay (reference value: 100%); assay type: cell-based; conditions: read-out: Activity; in short: as §3
[7] = system: A549; experiment: Cytotoxicity against PMA stimulated human A549 cells harboring AP-1-Luc assessed as reduction in cell viability at 60 uM preincubated for 1 hr followed by PMA stimulation measured after 5 hrs by Cell-Titer Glo assay relative to control; assay type: cell-based; conditions: a549, 5 h; in short: as §3
[8] = system: A549; experiment: Cytotoxicity against GR knockout human A549 cells harboring Neo-Luc assessed as reduction in cell viability at 60 uM by Cell-Titer Glo assay relative to control; assay type: cell-based; conditions: a549, 60 µM
In short: (§5)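 NeoLuc A549 cells (9000/well) incubated 24 h, then test compound or solvent added; viability by Cell Titer Glo ATP luminescence, run by the same protocol as the reporter assays. Solvent-treated control taken as 100%.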

[9] = target: T1, Glucocorticoid receptor (Homo sapiens); experiment: Modulation of glucocorticoid receptor in human A549 cells assessed as 0.1 uM dexamethasone-induced GRE-driven promoter activity at 30 uM by luciferase reporter gene assay (reference value: 100%); assay type: cell-based; in short: as §1
[10] = target: T1, Glucocorticoid receptor (Homo sapiens); experiment: Modulation of glucocorticoid receptor in human A549 cells assessed as 0.01 uM dexamethasone-induced GRE-driven promoter activity at 10 uM by luciferase reporter gene assay (reference value: 100%); assay type: cell-based; in short: as §1
[11] = Cytotoxicity against GR knockout human A549 cells harboring Neo-Luc assessed as cell viability at 30 uM by Cell-Titer Glo assay (reference value: 100%); assay type: cell-based; conditions: read-out: Activity; in short: as §5
[12] = system: A549; experiment: Cytotoxicity against TNFalpha stimulated human A549 cells harboring NFkB-Luc assessed as reduction in cell viability preincubated for 1 hr followed by TNFalpha stimulation measured after 5 hrs by Cell-Titer Glo assay; assay type: cell-based; conditions: a549, 5 h; in short: as §2
[13] = target: T1, Glucocorticoid receptor (Homo sapiens); experiment: Modulation of glucocorticoid receptor in human A549 cells harboring AP-1-Luc assessed as reduction in PMA-induced AP-1 activity preincubated for 1 hr followed by PMA stimulation measured after 5 hrs by luciferase reporter gene assay; assay type: cell-based; in short: as §4
[14] = target: T1, Glucocorticoid receptor (Homo sapiens); experiment: Modulation of glucocorticoid receptor in human A549 cells harboring NFkB-Luc assessed as reduction in TNFalpha-induced NFkB activity preincubated for 1 hr followed by TNFalpha stimulation measured after 5 hrs by luciferase reporter gene assay; assay type: cell-based
In short: (§6)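 A549 cells with stably integrated NF-κB-Luc (9000/well, 24 h) given compound at 10, 30 or 60 μM, dexamethasone 1 μM or solvent for 1 h. TNF (200 IU/mL) induction for 5 h, then luciferase read. Values as % of TNF-induced solvent control; four independent replicates; one-way ANOVA.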

[15] = target: T1, Glucocorticoid receptor (Homo sapiens); experiment: Modulation of glucocorticoid receptor in human A549 cells assessed as 0.01 uM dexamethasone-induced GRE-driven promoter activity at 30 uM by luciferase reporter gene assay (reference value: 100%); assay type: cell-based; in short: as §1
[16] = target: T1, Glucocorticoid receptor (Homo sapiens); experiment: Modulation of glucocorticoid receptor in human A549 cells assessed as TNFalpha-induced CCL2 production at 30 uM preincubated for 1 hr followed by TNFalpha stimulation measured after 5 hrs by ELISA (reference value: 100%); assay type: cell-based
In short: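 Basal (non-reporter) A549 cells treated with compound at 30 μM, then TNF (200 IU/mL). CCL2 protein in medium measured by ELISA, as % of TNF-treated solvent control. Mean ± SD of three independent replicates; Student's t test.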

[17] = Cytotoxicity against GR knockout human A549 cells harboring Neo-Luc assessed as cell viability at 60 uM by Cell-Titer Glo assay (reference value: 100%); assay type: cell-based; conditions: read-out: Activity; in short: as §5
[18] = Cytotoxicity against TNFalpha stimulated human A549 cells harboring NFkB-Luc assessed as cell viability at 60 uM preincubated for 1 hr followed by TNFalpha stimulation measured after 5 hrs by Cell-Titer Glo assay (reference value: 100%); assay type: cell-based; conditions: read-out: Activity; in short: as §2
[19] = Cytotoxicity against PMA stimulated human A549 cells harboring AP-1-Luc assessed as cell viability at 60 uM preincubated for 1 hr followed by PMA stimulation measured after 5 hrs by Cell-Titer Glo assay (reference value: 100%); assay type: cell-based; conditions: read-out: Activity; in short: as §3
[20] = target: T1, Glucocorticoid receptor (Homo sapiens); experiment: Modulation of glucocorticoid receptor in human A549 cells harboring NFkB-Luc assessed as reduction in TNFalpha-induced NFkB activity by measuring NFkB activity at 60 uM preincubated for 1 hr followed by TNFalpha stimulation measured after 5 hrs by luciferase reporter gene assay (reference value: 100%); assay type: cell-based; parameters: scale not given: the % may be the effect or the level left; in short: as §6
[21] = system: A549; experiment: Inhibition of TNFalpha-induced NFkB activity in GR knockout human A549 cells harboring NFkB-Luc assessed as NFkB activity at 30 uM preincubated for 1 hr followed by TNFalpha stimulation measured after 5 hrs by luciferase reporter gene assay (reference value: 100%); assay type: functional; parameters: scale not given: the % may be the effect or the level left
In short: (§7)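 GR-knockout A549 cells carrying stably integrated NF-κB-Luc. Pretreatment 1 h with compound (30 μM) or dexamethasone (1 μM), then TNF (200 IU/mL) for 5 h. Luciferase luminescence as % of TNF-induced solvent control.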

[22] = system: A549; experiment: Inhibition of TNFalpha-induced NFkB activity in GR knockout human A549 cells harboring NFkB-Luc assessed as NFkB activity at 1 uM preincubated for 1 hr followed by TNFalpha stimulation measured after 5 hrs by luciferase reporter gene assay (reference value: 100%); assay type: functional; parameters: scale not given: the % may be the effect or the level left; in short: as §7

C/C=C(/C)C(=O)O[C@@H]1C=C(C)CC[C@]2(O)[C@@H](C(C)C)CC(=O)[C@]12C
Activity [1]: > 90%
viability at 5 h, 30 µM [2]: > 97%
Activity [3]: <= 10%
Activity [4]: Dose-dependent effect
Activity [5]: 41.4%
viability at 5 h, 30 µM [6]: > 97%
Activity [7]: <= 10%
Activity [8]: <= 10%
Activity [9]: 74.5%
Activity [10]: > 90%
viability at 30 µM [11]: > 97%
Activity [12]: Dose-dependent effect
Activity [13]: Dose-dependent effect
Activity [14]: Dose-dependent effect
Activity [15]: 80.4%
Activity [16]: 70.1%

C/C=C(/C)C(=O)O[C@H]1C[C@@](C)(O)C(=O)[C@@H](OC(=O)/C(C)=C\C)[C@@]2(C)CC[C@@](O)(C(C)C)[C@H]12
Activity [1]: > 90%
Activity [4]: Dose-dependent effect
Activity [9]: > 90%
Activity [10]: > 90%
Activity [12]: Dose-dependent effect
Activity [13]: Dose-dependent effect
Activity [14]: Dose-dependent effect
Activity [15]: 83.5%

C/C=C(/C)C(=O)O[C@@H]1C[C@@](O)(C(C)C)[C@@H]2CCC(C)=C[C@@H](OC(C)=O)[C@]21C
Activity [1]: 78%
viability at 5 h, 30 µM [2]: > 95%
viability at 60 µM [17]: 90%
Activity [4]: Dose-dependent effect
Activity [5]: 41%
viability at 5 h, 60 µM [18]: 97.3%
viability at 5 h, 60 µM [19]: 93.4%
viability at 5 h, 30 µM [6]: > 95%
Activity [9]: 67.1%
Activity [10]: 70.1%
viability at 30 µM [11]: > 95%
Activity [12]: Dose-dependent effect
Activity [13]: Dose-dependent effect
Activity [20]: 52%
Activity [14]: Dose-dependent effect
Activity [21]: 83.6%
Activity [15]: 48.9%
Activity [16]: 72.1%

C/C=C(/C)C(=O)O[C@@H]1C[C@@](O)(C(C)C)[C@@H]2CCC(C)=C[C@@H](O)[C@]21C
Activity [1]: > 90%
viability at 5 h, 30 µM [2]: > 97%
Activity [3]: <= 10%
Activity [4]: Dose-dependent effect
viability at 5 h, 30 µM [6]: > 97%
Activity [7]: <= 10%
Activity [8]: <= 10%
Activity [9]: 80.9%
Activity [10]: > 90%
viability at 30 µM [11]: > 97%
Activity [12]: Dose-dependent effect
Activity [13]: Dose-dependent effect
Activity [14]: Dose-dependent effect
Activity [21]: 91.8%
Activity [15]: 77%

C[C@@H]1C[C@H]2[C@@H]3CCC4=CC(=O)C=C[C@]4(C)[C@@]3(F)[C@@H](O)C[C@]2(C)[C@@]1(O)C(=O)CO [DEXAMETHASONE]
Activity [22]: 97.2%

C/C=C(/C)C(=O)O[C@@H]1C[C@@](O)(C(C)C)[C@@H]2CC=C(C)C(=O)[C@@H](O)[C@]21C
Activity [1]: > 90%
Activity [4]: Dose-dependent effect
Activity [9]: 71.6%
Activity [10]: > 90%
Activity [12]: Dose-dependent effect
Activity [13]: Dose-dependent effect
Activity [14]: Dose-dependent effect
Activity [15]: 52.8%
